The target in data set [1] is T1, Nuclear receptor subfamily 1 group I member 2 (Homo sapiens, UniProt O75469).
T1 sequence (O75469 whole entry): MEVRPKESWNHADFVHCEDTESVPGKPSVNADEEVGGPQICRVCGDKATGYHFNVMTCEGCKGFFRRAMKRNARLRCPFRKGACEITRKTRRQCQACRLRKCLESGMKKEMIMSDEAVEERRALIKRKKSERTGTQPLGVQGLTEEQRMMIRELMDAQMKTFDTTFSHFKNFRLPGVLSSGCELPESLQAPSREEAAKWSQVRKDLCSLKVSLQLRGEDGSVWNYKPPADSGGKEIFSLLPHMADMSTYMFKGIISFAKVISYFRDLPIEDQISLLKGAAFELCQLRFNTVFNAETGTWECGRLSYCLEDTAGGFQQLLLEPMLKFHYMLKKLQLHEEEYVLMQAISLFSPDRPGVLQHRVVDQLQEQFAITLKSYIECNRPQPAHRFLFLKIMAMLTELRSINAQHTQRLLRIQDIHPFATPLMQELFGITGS
Description: Binding affinity to human SXR transfected in human HepG2 cells coexpressing GAL4 assessed as transcriptional activation at 5 X 10^-6 M after 48 hrs by luciferase reporter gene assay. Format: cell-based. The note with it: hepg2, 48 h, 5 µM. In a few lines: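 HepG2 cells (2 x 10⁵/well) transfected by Lipofectamine with pM-SXR (0.1 μg), pGVP2-GAL2 luciferase reporter (1.0 μg) and pRL-CMV (0.05 μg). Mean ± SD of three independent experiments; Student's t test.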
In general terms: A reporter such as luciferase makes a cellular process visible.

Data set [2] has as its target T1, Nuclear receptor subfamily 1 group I member 2. Briefly: Agonist activity at human SXR transfected in human HepG2 cells coexpressing GAL4 assessed as activation of receptor-mediated CYP3A4 gene transcription at 1 X 10^-6 M after 48 hrs by luciferase reporter gene assay. The following applies: hepg2, 48 h, 1 µM.
Another data set relates to Homo sapiens. Description: Drug level in osteoporotic patient at 45 […] administered daily. Format: ADME, organism-based. The note with it: in vivo, read-out: Drug uptake.

On to `CC1=C(C/C=C(\C)CC/C=C(\C)Cc2ccccc2)C(=O)c2ccccc2C1=O`, for which the outcome in data set [1] and in data set [2] was Active.
Consider `CC1=C(C/C=C(\C)CC/C=C(\C)CC/C=C(\C)Cc2ccccc2)C(=O)c2ccccc2C1=O`, for which the outcome in data set [1] and in data set [2] was Active.
As to `CC(C)=CCC1=C(C)C(=O)c2ccccc2C1=O`, the result in data set [1] and in data set [2] was Active.
On to `CC1=C(C/C=C(\C)CC/C=C(\C)CO)C(=O)c2ccccc2C1=O`, for which the Activity result is “Not Active” in data set [1] and “Active” in data set [2].
Regarding `CC1=C(C/C=C(\C)CC/C=C(\C)CC/C=C(\C)CC/C=C(\C)CO)C(=O)c2ccccc2C1=O`, the Activity entry in data set [1] was “Not Active”; in data set [2] it was “Active”.
The corresponding values for `CC(C)=CCC/C(C)=C/CC/C(C)=C/CC1=C(C)C(=O)c2ccccc2C1=O` are “Active” and “Active”.
The matching figures for `CC1=C(C/C=C(\C)CC/C=C(\C)CC/C=C(\C)CO)C(=O)c2ccccc2C1=O`: “Not Active” and “Active”.
`CC(C)=CCC/C(C)=C/CC1=C(C)C(=O)c2ccccc2C1=O` [MENAQUINONE-2]: the outcome in data set [1] was Active.
On to `CC(C)=CCC/C(C)=C/CC/C(C)=C/CC/C(C)=C/CC1=C(C)C(=O)c2ccccc2C1=O` [MENATETRENONE], for which the result in data set [1] and in data set [2] was Active. For the same molecule, the concentration in the data set on Homo sapiens was 1000 nM.
Turning to `CO[C@H]1/C=C/O[C@@]2(C)Oc3c(C)c(O)c4c(O)c(c(/C=N/N5CCN(C)CC5)c(O)c4c3C2=O)NC(=O)/C(C)=C\C=C\[C@H](C)[C@H](O)[C@@H](C)[C@@H](O)[C@@H](C)[C@H](OC(C)=O)[C@@H]1C` [RIFAMPIN], the result in data set [1] was Active.

Source of the values: ChEMBL document CHEMBL1799964, “Synthesis of novel vitamin K2 analogues with modification at the ω-terminal position and their biological evaluation as potent steroid and xenobiotic receptor (SXR) agonists” (J Med Chem, 2011).
